Laboratory results as given in ChEMBL document CHEMBL5032505, “Design, Synthesis, and Activity Evaluation of Stereoconfigured Tartarate Derivatives as Potential Anti-inflammatory Agents In Vitro and In Vivo” (J Med Chem, 2021).
Activity calls are given as the source filed them. The calls are words filed in the database; no cut-off is given here.

Key:
Mus musculus [1] = test: Sedative activity in Swiss albino mouse at 300 mg/kg, po after 2 hrs; format: ADME, organism-based; conditions: in vivo
Procedure, shortened: (§1)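 Acute oral toxicity in Swiss albino mice fasted 4 h, three per group, vehicle control group alongside. Single 300 mg/kg oral dose, continuous observation for 4 h, then periodic checks over 14 days.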

[2] = target: T1, Prostaglandin G/H synthase 1 (Ovis aries, UniProt P05979); test: Inhibition of ovine COX-1 using arachidonic acid as substrate preincubated for 10 mins followed by substrate addition and measured after 2 mins by EIA
T1 sequence (P05979 whole entry): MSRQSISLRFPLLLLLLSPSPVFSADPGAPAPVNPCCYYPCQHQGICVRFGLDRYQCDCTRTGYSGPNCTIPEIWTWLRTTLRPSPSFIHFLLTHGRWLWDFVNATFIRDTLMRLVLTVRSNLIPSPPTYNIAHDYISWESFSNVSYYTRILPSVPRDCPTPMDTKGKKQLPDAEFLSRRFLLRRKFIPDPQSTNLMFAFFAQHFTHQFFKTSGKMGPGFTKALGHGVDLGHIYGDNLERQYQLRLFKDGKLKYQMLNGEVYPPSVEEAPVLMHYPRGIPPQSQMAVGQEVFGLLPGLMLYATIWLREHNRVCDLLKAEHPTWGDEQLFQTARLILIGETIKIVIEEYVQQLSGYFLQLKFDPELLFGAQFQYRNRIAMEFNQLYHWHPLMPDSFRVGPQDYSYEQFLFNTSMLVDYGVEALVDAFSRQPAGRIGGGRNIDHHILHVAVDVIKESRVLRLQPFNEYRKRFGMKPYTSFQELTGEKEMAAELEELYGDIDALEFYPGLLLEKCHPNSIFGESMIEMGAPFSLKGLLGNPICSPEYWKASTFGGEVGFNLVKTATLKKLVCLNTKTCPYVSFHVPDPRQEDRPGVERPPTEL
Procedure, shortened: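 COX-1 EIA run at 10⁻⁴–10⁻⁸ M in triplicate. Enzyme with heme in reaction buffer plus inhibitor, incubated 10 min at 37 °C. Boiled (3 min) enzyme served as background. Prostaglandin output quantified to give IC50.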

[3] = Inhibition of soybean LOX using arachidonic acid as substrate incubated for 5 mins; design: species or system Glycine max
Procedure, shortened: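 Soybean lipoxygenase in assay buffer, compounds at 10⁻⁴–10⁻⁸ M from DMSO stocks, triplicate. Reaction started with arachidonic acid and shaken 5 min. Chromogen added, shaken 5 min more, absorbance read at 490 nm. Blanks were buffer + AA. % inhibition computed with chromogen extinction coefficient 9.47 mM⁻¹.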

Albumin [4] = target: T2, Albumin (Homo sapiens, UniProt P02768); test: Binding affinity to HSA assessed as change in entropy by isothermal titration calorimetry
Procedure, shortened: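 Isothermal titration calorimetry at 25 °C. Ligand at 100 μM in DMSO:0.1 M Tris buffer (1:9), loaded in the syringe and stirred at 500 rpm. HSA (0.05 g per mL Tris buffer) placed in the sample cell. Forty 1 μL injections at 120 s intervals. Heats corrected with control titrations: ligand into buffer, and buffer into protein. Binding parameters fitted with a single-site model (Q = nΘMtΔHVo).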

[5] = Tmax in Swiss albino mouse at 10 mg/kg, ip measured upto 24 hrs by LC-MS analysis; format: ADME, organism-based; conditions: in vivo
Procedure, shortened: (§2)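 Swiss albino mice (25−35 g), either sex, 10 groups of three. 10 mg/kg suspended in 0.1% CMC, given i.p. Ketamine anaesthesia (50 mg/kg i.p.). Jugular vein blood taken at 30, 45, 60 min and 2, 3, 4, 6, 8, 11, 24 h into heparinised tubes, triplicate samples per time point.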

Mus musculus [6] = test: Antiinflammatory activity against Swiss albino mouse assessed as reduction in carragenan-induced paw edema at 2.5 mg/kg treated 30 mins prior to carrageenan challenge and measured upto 360 mins relative to control; format: functional; design: scale not given: the % may be the effect or the level left; conditions: time 390 min, 6.5 h
Procedure, shortened: (§3)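 100 μL freshly prepared 1% carrageenan injected into the subplantar hind paw, with indomethacin (10 mg/kg) or test compound given 30 min before. Dose–response arm used 0.5, 2.5, 5, 10, 20 mg/kg. Six animals per group. Paw thickness (mm) read at 15, 30, 60, 120, 180, 240, 300, 360 min. Result expressed as % decrease versus control.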

Glycine max [7] = tested on: Glycine max
Glycine max [8] = tested on: Glycine max; remark: listed apart in the source
[9] = AUC (0 to t) in Swiss albino mouse at 10 mg/kg, ip measured upto 24 hrs by LC-MS analysis; format: ADME, organism-based; design: route intraperitoneal, dose 10 mg/kg, time <=24; conditions: in vivo; procedure, shortened: as §2
Glycine max [10] = test: Binding affinity to soybean 5-LOX assessed as change in entropy by isothermal titration calorimetry
Procedure, shortened: (§4)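 ITC at 25 °C in 0.1 M Tris buffer. Ligand at 100 μM in DMSO:Tris (1:9) titrated from a syringe stirred at 500 rpm into enzyme in the sample cell, 120 s spacing. 40 × 1 μL injections, except COX-1 at 20 × 2 μL. Buffer-only control titrations were subtracted.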

[11] = target: Prostaglandin G/H synthase 1 (Homo sapiens) (UniProt P23219); test: Inhibition of COX1 in human whole blood assessed as reduction in calcium ionophore-stimulated TXB2 production by ELISA; format: tissue-based
Mus musculus [12] = test: Antiinflammatory activity against Swiss albino mouse assessed as reduction in carragenan-induced paw edema at 20 mg/kg treated 30 mins prior to carrageenan challenge and measured upto 360 mins relative to control; format: functional; design: scale not given: the % may be the effect or the level left; conditions: time 390 min, 6.5 h; procedure, shortened: as §3
Mus musculus [13] = test: Antiinflammatory activity against Swiss albino mouse assessed as reduction in carragenan-induced paw edema at 5 mg/kg treated 30 mins prior to carrageenan challenge and measured upto 360 mins relative to control; format: functional; design: scale not given: the % may be the effect or the level left; conditions: time 390 min, 6.5 h; procedure, shortened: as §3
[14] = target: T3, Prostaglandin G/H synthase 1 (Ovis aries) (UniProt P05979); test: Binding affinity to ovine COX-1 assessed as change in entropy by isothermal titration calorimetry; procedure, shortened: as §4
T3 sequence (whole entry): T1 sequence (P05979 whole entry)

Mus musculus [15] = test: Antiinflammatory activity against Swiss albino mouse assessed as reduction in carragenan-induced paw edema at 0.5 mg/kg treated 30 mins prior to carrageenan challenge and measured upto 360 mins relative to control; format: functional; design: scale not given: the % may be the effect or the level left; conditions: time 390 min, 6.5 h; procedure, shortened: as §3
[16] = Cmax in Swiss albino mouse at 10 mg/kg, ip measured upto 24 hrs by LC-MS analysis; format: ADME, organism-based; design: route intraperitoneal, dose 10 mg/kg, time <=24; conditions: in vivo; procedure, shortened: as §2
[17] = target: T3, Prostaglandin G/H synthase 1 (Ovis aries)
[18] = Half life in Swiss albino mouse at 10 mg/kg, ip measured upto 24 hrs by LC-MS analysis; format: ADME, organism-based; conditions: in vivo; procedure, shortened: as §2
Mus musculus [19] = test: Analgesic activity in Swiss albino mouse assessed as inhibition of acetic acid-induced writhing at 5 mg/kg, ip administered 30 mins prior to acetic acid challenge and measured after 30 mins relative to control; format: functional; design: scale not given: the % may be the effect or the level left; conditions: time 60 min, 1 h
Procedure, shortened: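 Mice pretreated i.p. with indomethacin (10 mg/kg) or test compound (5 mg/kg) 30 min before 0.6% v/v acetic acid injection. Control group also received acetic acid. Animals placed in a transparent box and abdominal writhings counted for 30 min. Six animals per group, one-way ANOVA with Tukey's test, mean ± SEM.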

Albumin [20] = target: T2, Albumin; test: Binding affinity to HSA assessed as change in enthalpy by isothermal titration calorimetry
Mus musculus [21] = test: Sedative activity in Swiss albino mouse at 300 mg/kg, po after 1 hr; format: ADME, organism-based; conditions: in vivo; procedure, shortened: as §1
Mus musculus [22] = test: Analgesic activity in Swiss albino mouse assessed as inhibition of acetic acid-induced writhing at 5 mg/kg, ip preincubated for 30 mins with L-NIL followed by compound addition for 30 mins prior to acetic acid challenge and measured after 30 mins; format: functional, organism-based; conditions: time 60.0 min

T2 sequence (P02768 whole entry): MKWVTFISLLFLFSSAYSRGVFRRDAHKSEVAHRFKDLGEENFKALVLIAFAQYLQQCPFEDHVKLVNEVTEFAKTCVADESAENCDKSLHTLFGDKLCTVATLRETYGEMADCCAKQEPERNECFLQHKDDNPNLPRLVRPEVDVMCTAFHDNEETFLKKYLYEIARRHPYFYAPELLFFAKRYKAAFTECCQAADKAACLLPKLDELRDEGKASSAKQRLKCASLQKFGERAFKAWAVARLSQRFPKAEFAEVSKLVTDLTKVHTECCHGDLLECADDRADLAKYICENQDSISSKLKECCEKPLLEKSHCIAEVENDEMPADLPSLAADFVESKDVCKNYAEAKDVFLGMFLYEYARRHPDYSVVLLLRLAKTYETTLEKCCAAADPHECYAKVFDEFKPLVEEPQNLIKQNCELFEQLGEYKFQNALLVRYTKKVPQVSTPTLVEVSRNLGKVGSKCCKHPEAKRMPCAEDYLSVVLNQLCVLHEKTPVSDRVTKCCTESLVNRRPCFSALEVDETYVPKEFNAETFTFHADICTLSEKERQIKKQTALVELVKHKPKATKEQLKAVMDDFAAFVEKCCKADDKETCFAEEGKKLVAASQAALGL
Prostaglandin G/H synthase 1 (Homo sapiens), sequence (P23219 whole entry): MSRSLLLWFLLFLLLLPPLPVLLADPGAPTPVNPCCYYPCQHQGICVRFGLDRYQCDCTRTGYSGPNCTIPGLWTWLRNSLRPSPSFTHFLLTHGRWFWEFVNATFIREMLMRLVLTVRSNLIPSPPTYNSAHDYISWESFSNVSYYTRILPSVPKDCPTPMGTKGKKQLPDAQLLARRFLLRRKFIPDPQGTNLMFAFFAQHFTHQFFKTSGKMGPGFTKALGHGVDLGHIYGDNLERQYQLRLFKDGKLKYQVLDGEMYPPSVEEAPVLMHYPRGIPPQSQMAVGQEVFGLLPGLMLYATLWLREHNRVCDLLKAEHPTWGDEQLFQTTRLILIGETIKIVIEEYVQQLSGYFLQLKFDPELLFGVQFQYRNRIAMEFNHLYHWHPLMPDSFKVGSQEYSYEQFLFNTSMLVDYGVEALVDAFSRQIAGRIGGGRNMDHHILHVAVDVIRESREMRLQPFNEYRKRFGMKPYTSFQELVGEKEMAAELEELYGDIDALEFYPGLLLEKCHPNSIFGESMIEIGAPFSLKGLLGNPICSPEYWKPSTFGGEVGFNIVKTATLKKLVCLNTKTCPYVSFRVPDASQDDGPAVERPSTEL

IC50 [2]: 300 nM | IC50 [3]: 7 nM | TdeltaS (Albumin [4]): -258 kcal/mol | Tmax [5]: 1 h | Ka (Glycine max [7]): 1.33 10^5/M | deltaG (Glycine max [8]): -7 kcal/mol | AUC(0-t) at 24 h [9]: 241 µg·h/mL | TdeltaS (Glycine max [10]): -2.99 kcal/mol | Activity [11]: 1.6 ng/mL | TdeltaS [14]: -595 kcal/mol | Cmax [16]: 26000 ng/mL | Ka [17]: 1.64 10^3/M | half-life [18]: 8.74 h | deltaH (Albumin [20]): -264 kcal/mol
SMILES: O=C(O)Cn1nncc1CO[C@@H](C(=O)O)[C@@H](OCc1cnnn1CC(=O)O)C(=O)O
Activity (Mus musculus [1]): Non-Toxic | Activity (Mus musculus [6]): 5.4% | Activity (Mus musculus [12]): 38.5% | Activity (Mus musculus [13]): 32.6% | Activity (Mus musculus [15]): 2% | Activity (Mus musculus [19]): 65% | Activity (Mus musculus [21]): Toxic | Activity (Mus musculus [22]): Active
